Hits are enriched below; roughly 1.2% of the tested compounds scored in any of these assays.
Hep lipid drop – modulators of hepatic lipid droplet formation; AML12 mouse hepatocytes, oleate lipid droplets, BODIPY imaging; inhibition, % at 6.5 µM; 240,000 tested, 0.4% active;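 active = lipid droplet intensity inhibited by at least 50%, with more than 500 cells counted; inconclusive = wells with under 300 cells, treated as cytotoxic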
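System: AML12 hepatocytes (mouse). Probe or stimulus: oleic acid at 100 µM to induce lipid droplet formation. Times: overnight treatment with compound plus oleate. Detection: Image-based BODIPY and DAPI two-channel analysis. Evaluation: percent inhibition of filter-corrected integrated lipid droplet intensity per well.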
procasp3 activ – procaspase-3 (human) activation. 330,000 tested, 0.11% active. recombinant procaspase-3 D3A, Ac-DEVD-pNA absorbance 405 nm. activation, % at 8.5 µM;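 active = activation above the mean of all tested compounds plus 3 SD, cut at about 21% in these data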
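Assay system – Procaspase-3 D3A mutant, all three cleavage aspartates alanine · Controls – DMSO-only low control, 5 µM PC-3 D3A high control · Schedule – 1 h compound preincubation, 2 h substrate hydrolysis at 25 °C · Signal – 405 nm absorbance of p-nitroaniline, reads at 0 and 120 min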
procasp7 counter – counter-screen for procaspase-3 activators: activators of human procaspase-7 | recombinant procaspase-7, Ac-DEVD-pNA absorbance 405 nm; D23A/D198A/D206A triple mutant, cannot self-cleave; scale: DMSO 0, 5 µM enzyme 100 | activation, % at 8.5 µM | P55210 | 330,000 tested, 0.093% active;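 active = percent activation above the screen-wide mean plus 3 SD, cut at about 25% in these data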
Target sequence (P55210 whole entry D23A/D198A/D206A): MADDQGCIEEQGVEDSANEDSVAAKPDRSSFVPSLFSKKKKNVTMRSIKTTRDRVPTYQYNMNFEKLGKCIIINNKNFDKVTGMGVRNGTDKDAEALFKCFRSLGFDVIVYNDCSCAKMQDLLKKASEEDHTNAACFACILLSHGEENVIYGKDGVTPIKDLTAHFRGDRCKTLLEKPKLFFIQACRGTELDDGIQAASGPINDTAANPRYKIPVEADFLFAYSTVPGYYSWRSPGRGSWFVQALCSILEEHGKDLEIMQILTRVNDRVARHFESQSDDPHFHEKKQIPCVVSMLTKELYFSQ
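Assay system: Uncleavable procaspase-7 mutant enzyme | Input: 2 µM procaspase-7 mutant as dispensed | Timing: 1 h compound preincubation, 2 h substrate cleavage, 25 °C | Repeats: One well per compound | Control set: DMSO wells as 0%, DMSO with 5 µM added PC-7 as 100% | Technique: Epi-absorbance of released pNA at 405 nm, two timepoints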
GAA850 FXN act – frataxin GAA850 promoter activation. 360,000 tested, 0.56% active. activation, % at 6 µM. HEK293 lucGAA850 FXN promoter luciferase reporter, 24 h; percent of 10 µM SAHA response. AID 540364;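 active = activation above the average of all compounds screened plus 3 SD, cutoff fixed separately per campaign, cut at about 7.5% in these data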
p-CIP stab down – compounds decreasing mouse p/CIP protein stability. Q05BA5. F442A p/CIP-EGFP cells, EGFP fluorescence, 16 h. decrease of EGFP signal, % at 10 µM. 290,000 tested, 0.01% active;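 active = EGFP signal decrease of at least 30% at 10 µM or well 3 SD below plate mean, unless failing retest; inactive = the rest, including hits failing retest or dose response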
Rce1 inh – blocks yeast Ras-converting enzyme; Q03530; yeast membranes, quenched prenylated peptide cleavage fluorescence; calls only; 290,000 tested, 0.27% active;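 active = fall in fluorescence gain of 50% or more versus controls, with final raw signal at or below 3038400; inconclusive = same 50% fall but final raw signal above 3038400; inactive = fall in fluorescence gain under 50%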
Target sequence (Q03530 whole entry, looked up): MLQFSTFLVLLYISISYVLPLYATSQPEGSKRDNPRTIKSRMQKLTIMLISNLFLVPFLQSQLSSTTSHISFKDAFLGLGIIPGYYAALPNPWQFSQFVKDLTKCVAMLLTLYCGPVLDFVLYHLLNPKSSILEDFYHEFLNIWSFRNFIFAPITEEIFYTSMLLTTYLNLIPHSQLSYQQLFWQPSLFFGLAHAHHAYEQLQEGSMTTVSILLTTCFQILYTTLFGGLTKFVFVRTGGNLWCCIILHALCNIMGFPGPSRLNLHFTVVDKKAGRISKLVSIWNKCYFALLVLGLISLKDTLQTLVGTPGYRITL
GAA30 FXN cntr – counter-screen for GAA850 frataxin promoter activators: GAA30 promoter activation; shares compounds with GAA850 FXN act; activation, % at 6 µM; HEK293 lucGAA30 FXN promoter luciferase, 24 h; DMSO = 0%, 5 µM ipriflavone = 100%; 1,900 tested, 66% active;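 active = mean activation above the mean of solvent-only control wells plus 3 SD, cut at about 22% in these data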;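 also: counterscreen of GAA850 promoter hits where activity marks nonselective or luminescence artifacts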
FXN GAA850 conf – confirmation of GAA850 frataxin (FXN) promoter activators; shares compounds with GAA850 FXN act; HEK293 lucGAA850 FXN promoter luciferase reporter, 24 h; 100% = activation by SAHA; activation, % at 6 µM; 1,900 tested, 86% active; AID 588351;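 active = mean activation above a set limit taken from the primary screen, cut at about 8% in these data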
Of the large screens only hits and unclear results are named; the others gave an inactive call (follow-up assays come after a bar, where shown).

COc1nc(NCCO)nc(Nc2ccccc2F)n1	GAA850 FXN act 14 | GAA30 FXN cntr 86 | FXN GAA850 conf 25
C/C(=N/NC(=O)c1nnn(-c2nonc2N)c1-c1ccccc1)c1ccc2c(c1)OCO2	none
C/C=C/Cn1c(SCc2ccc(C)cc2)nc2c1c(=O)[nH]c(=O)n2C	GAA850 FXN act 8.7 (no result: Hep lipid drop) | GAA30 FXN cntr 23 | FXN GAA850 conf 21
Cc1cccc(Oc2ccc(NC(=O)C3=CC=CN4CCS(=O)(=O)N=C34)cc2)c1	none (no result: Hep lipid drop, p-CIP stab down, Rce1 inh)
COc1c(O)ccc(/C=N/NC(=O)c2ccc3c(c2)OCCO3)c1[N+](=O)[O-]	GAA850 FXN act 7.7 (no result: Hep lipid drop) | GAA30 FXN cntr 71 | FXN GAA850 conf 19
COc1ccc(NC(=O)CSCC(=O)Nc2cc(Cl)ccc2N2CCCC2)cc1	GAA850 FXN act 8.5 | GAA30 FXN cntr inactive | FXN GAA850 conf inactive
Cc1ccc(NC(=O)Nc2ccc(Cl)cn2)cc1	GAA850 FXN act 8.2 (no result: procasp3 activ, procasp7 counter) | GAA30 FXN cntr 94 | FXN GAA850 conf 32
CCOC(=O)CSc1nc(N)c(C#N)cc1C#N	GAA850 FXN act 11 | GAA30 FXN cntr 52 | FXN GAA850 conf 30
NC1(C(=O)O)CSSC1	GAA850 FXN act 9.8 (no result: Hep lipid drop, procasp3 activ, procasp7 counter, p-CIP stab down, Rce1 inh) | GAA30 FXN cntr inactive | FXN GAA850 conf 25
CN(C)c1nc(OCCNC(=O)COc2ccc(Cl)cc2Cl)nc(N(C)C)n1	GAA850 FXN act 8.3 | GAA30 FXN cntr inactive | FXN GAA850 conf inactive
C(=N\Nc1nc2ccccc2[nH]1)/c1ccncc1	none
O=C(CSc1nc(-c2ccc(F)cc2)cs1)N1CCOCC1	GAA850 FXN act 8.1 | GAA30 FXN cntr 74 | FXN GAA850 conf 27
Cc1cccc2cc(/C=N/Nc3ccc(C(=O)O)cc3)c(Cl)nc12	GAA850 FXN act 12 (no result: Rce1 inh) | GAA30 FXN cntr 128 | FXN GAA850 conf 49
COc1ccc(C(C(=O)NC(C)(C)C)N(CCO)C(=O)CCC(=O)Nc2cc(C)on2)cc1 (centres undefined)	none
OC[C@@H]1CN(Cc2ccc(Cl)cc2)C[C@H](n2cnc3c(N4CCCC4)ncnc32)O1	none (no result: Hep lipid drop, procasp3 activ, procasp7 counter, p-CIP stab down, Rce1 inh)
CCCC(C)Sc1nc2c([nH]1)c(=S)n(C)c(=O)n2C (centres undefined)	GAA850 FXN act 10 (no result: Hep lipid drop, procasp3 activ, procasp7 counter, p-CIP stab down, Rce1 inh) | GAA30 FXN cntr inactive | FXN GAA850 conf 18
Cc1ccc(NC(=O)C(=O)NCc2ccccn2)cc1	GAA850 FXN act 8.3 (no result: Rce1 inh) | GAA30 FXN cntr 90 | FXN GAA850 conf 38
S=C(Nc1ccccn1)c1ccccn1	GAA850 FXN act 15 | GAA30 FXN cntr 104 | FXN GAA850 conf 43
CCC(CC)C(=O)N(C)c1c(C)nc2c(OCc3ccc(Cl)cc3Cl)cccn12	none (no result: Hep lipid drop, procasp3 activ, procasp7 counter, p-CIP stab down, Rce1 inh)
CC(=O)Nc1ccc(Nc2nc(-c3cc4ccccc4oc3=O)cs2)cc1	none (no result: procasp3 activ, procasp7 counter)
Oc1cccc(/C=N/N=C/c2cccc(O)c2O)c1O	GAA850 FXN act 8.9 | GAA30 FXN cntr 37 | FXN GAA850 conf 18
COCCNC(=O)C1(C)CCN(C(=O)c2ccc(SC(F)(F)F)cc2)C1 (centres undefined)	none (no result: Hep lipid drop, procasp3 activ, procasp7 counter, p-CIP stab down, Rce1 inh)
COc1ccc(S(=O)(=O)N2CCOCC2)cc1NS(=O)(=O)c1ccc(F)c(F)c1	none (no result: Hep lipid drop, p-CIP stab down, Rce1 inh)
OC(c1cc(F)cc(Cl)c1)c1ncc(-c2ccccc2C(F)(F)F)[nH]1 (centres undefined)	none (no result: Hep lipid drop, procasp3 activ, procasp7 counter, p-CIP stab down, Rce1 inh)
Cc1ccc(C(=O)Nc2ncc(Cc3ccc(SC(F)F)cc3)s2)cc1	Hep lipid drop inconclusive, GAA850 FXN act 7.6 | GAA30 FXN cntr inactive | FXN GAA850 conf 37
Nc1nc(CSc2ccccc2)nc(N2CCCCC2)n1	GAA850 FXN act 7.9 | GAA30 FXN cntr 98 | FXN GAA850 conf 29
Cc1[nH]n(-c2ccccc2)c(=O)c1N=Nc1c(Cl)cccc1Cl	none

Screening data deposited in PubChem BioAssay by several laboratories.
